Screening data: PubChem, several laboratories
This is a sample that favours compounds with a hit; in the whole collection about 3.7% have one here.
Dynein transport – inhibitors of GR-EGFP nuclear translocation, primary screen, dynein cargo transport inhibitor project, imaging, high-content, 3617.4 mouse cells; z-score, hits read low; hit rate 0.47% among 220,000; test concentration mostly 20 µM; stimulated with dexamethasone, 1 µM; active compounds read low; AID 1381, 2008;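 active = plate z-score of nuclear minus cytoplasmic receptor signal below a set negative limit, without overly bright fluorescence or cell loss, cut at about -3.5 in these data, passing the limit was not always enough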;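 note: z-score of nuclear minus cytoplasmic ring GR-EGFP intensity difference per well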
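Medium: Induction medium lacking tetracycline, stripped serum | Probe or stimulus: 1.0 µM final dexamethasone stimulus | Schedule: 48 h induction, then 1 h compound, then 30 min agonist, 37 °C | Signal: Automated 10x imaging of fixed Hoechst-stained cells | Evaluation: Per-cell GR-EGFP intensity, nucleus versus surrounding cytoplasmic ring, well-averaged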
CHOP UPR activ – activators of apoptotic CHOP UPR arm, primary screen, cell-based, CHO-CHOP luciferase reporter, luminescence, uHTS | UPR activation; percent of tunicamycin response over DMSO baseline | activation, % at 10 µM | hit rate 0.34% among 330,000;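 active = at 10 µM dose, activation of 40% or more, normalized to positive control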;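 note: 100% = tunicamycin at 10 µg/mL and 0% = DMSO alone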
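assay system = CHO CHOP reporter cells | amount = 500 CHO-CHOP cells per well | buffer or medium = F12 with 10% FBS | incubation = 16-18 h cell attachment, then 6 h compound exposure, 37 °C | detection = luminescence read with Steady-Glo | read-out = percent activation relative to tunicamycin control | controls = tunicamycin high control, DMSO low control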
UPR XBP1 act – activators of adaptive XBP1 UPR arm, primary screen, cell-based, CHO-XBP1 luciferase reporter, luminescence, uHTS; IRE1-XBP1 UPR activation; percent of tunicamycin response, DMSO as zero; hit rate 0.33% among 330,000; activation, % at 20 µM; AID 463104, 2010;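 active = versus positive control, 20 µM dose yields 30% or more activation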;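 note: 100% = tunicamycin at 10 µg/mL and 0% = DMSO only wells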
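Signal: luciferase luminescence; Assay system: CHO-XBP1 luciferase reporter cells; Amount: one thousand reporter cells per well; Dosing: 20 µM single concentration, DMSO 1%; Benchmarks: high control tunicamycin 10 µg/mL final, low control DMSO vehicle only; Schedule: 6 h compound exposure at 37 °C, 5% CO2; Evaluation: percent activation relative to tunicamycin reference.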
MDM2 E3 inh – MDM2-luciferase reporter signal enhancers, primary screen, MDM2 E3 ligase inhibitor project, cell-based, luminescence, 1536-well. cell-based MDM2 ubiquitination luciferase reporter, 2 h; 0 = plate control, 100 = twice control, blank-subtracted. signal enhancement, % at 5 µM. hit rate 0.11% among 210,000. AID 1230, 2008;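 active = signal enhancement of 30% or more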;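 note: luminescence tracks abundance of the self-degrading MDM2-luciferase fusion protein; higher signal means inhibition of MDM2 E3 ligase activity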
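Assay system: mammalian cells stably expressing self-ubiquitinating, self-degrading MDM2 E3–luciferase fusion. Quantity: 2000 cells in each well. Medium: DMEM culture medium. Compound dosing: single-point 5 µM. Timing: cell settling 4 h, compound treatment 2 h, both 37 °C. Technique: luciferase luminescence. Read-out basis: percent signal gain over controls, blank-subtracted. Benchmarks: plate controls and plate blanks.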
Beta2AR agonist – beta2AR agonists driving receptor internalization, primary screen, cell-based, FAP fluorogen, flow cytometry | Am2.2-beta2AR cells | response, % (concentration not given with the values) | hit rate 0.43% among 340,000;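 active = response above a set limit, near 3 SD of response in nonfluorescent compounds, cut at about 42% in these data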
Target sequence (P07550 whole entry, looked up): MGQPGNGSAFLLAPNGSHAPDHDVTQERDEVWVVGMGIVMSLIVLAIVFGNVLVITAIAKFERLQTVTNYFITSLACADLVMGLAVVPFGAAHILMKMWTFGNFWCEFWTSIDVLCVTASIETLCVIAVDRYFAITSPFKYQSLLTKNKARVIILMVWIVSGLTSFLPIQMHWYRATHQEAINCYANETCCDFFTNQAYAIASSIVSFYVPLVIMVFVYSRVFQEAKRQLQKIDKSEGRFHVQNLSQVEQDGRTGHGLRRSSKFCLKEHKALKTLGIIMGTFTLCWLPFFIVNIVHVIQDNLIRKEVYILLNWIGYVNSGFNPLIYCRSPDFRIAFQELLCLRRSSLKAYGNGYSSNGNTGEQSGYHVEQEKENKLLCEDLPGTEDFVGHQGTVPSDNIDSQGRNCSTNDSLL
Mdm2 MdmX PPI – inhibitors of human Mdm2-MdmX association, primary screen, cell-based, luminescence, split luciferase, SaOS-2, uHTS. SaOS-2 split-luciferase Mdm2/MdmX complementation. inhibition, % at 8 µM. hit rate 3% among 330,000;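 active = inhibition of at least 50% at 8 µM in the primary screen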
Mdm2-MdmX conf – Mdm2-MdmX complex disruptors, retested hits, confirmation, luminescence, single concentration; shares compounds with Mdm2 MdmX PPI; Mdm2-MdmX binding, luminescent assay; inhibition, % at 8 µM; hit rate 55% among 10,000; AID 489028, 2010; in the data active = inhibition above about 40%
FLuc counter – full-length luciferase signal inhibition, confirmation, counter-screen for Mdm2/MdmX interaction inhibitor project, cell-based, single concentration, SaOS-2; shares compounds with Mdm2 MdmX PPI; SaOS-2 full-length luciferase counterscreen, luminescence; hit rate 77% among 6,200; inhibition, % at 8 µM; AID 504607, 2011;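 active = mean inhibition at 8 µM reaching about 37%, which flags the compound as non-specific, limit read from the data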;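 note: p53-null SaOS-2 cells with luciferase driven by a doxycycline-inducible promoter; compound on cells about two nights before reading with doxycycline added after day one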
* hit, by the source's call; . = no result shown.

SMILES	Dynein transport	CHOP UPR activ	UPR XBP1 act	MDM2 E3 inh	Beta2AR agonist	Mdm2 MdmX PPI	Mdm2-MdmX conf	FLuc counter
COC(=O)c1ccc(C(=O)Nc2cc(Cl)ccc2Cl)cc1NC(=O)c1ccc(N(C)C)cc1	0.46	3	3	-4	3	70*	7	.
COc1ccc2nc(C)cc(N/N=C/c3cccc(OC)c3O)c2c1	.	11	10	.	21	100*	15	.
Cc1cc2ccccn2c1C(=O)c1ccc(Cl)c([N+](=O)[O-])c1	-0.65	0	1	-9	3	19	.	.
CCCCN(C(=O)CCC(=O)Nc1cc(C)on1)C(C(=O)NC1CCCC1)c1ccccc1C (stereo unspecified)	.	0	-5	.	-1	8	.	.
Cn1c(N)c(C(=O)COC(=O)c2ccccc2C(=O)c2ccc(Cl)c([N+](=O)[O-])c2)c(=O)n(C)c1=O	.	10	-3	.	38	99*	62*	26
CCC(=NCCc1c(C)[nH]c2ccccc12)C1=C(O)CC(c2ccccc2)CC1=O (stereo unspecified)	1.8	3	1	1	-26	71*	52*	50*
O=C(NCCOc1ccccc1Cl)c1cccc2c1C(=O)c1ccc(Cl)cc1S2(=O)=O	.	3	-1	.	4	59*	-3	.
O=S(=O)(Nc1cccc2ccccc12)c1ccccc1	0.73	1	2	-14	-3	-10	.	.
Cc1cc(NC(=O)CSc2nc3c(sc4ccccc43)c(=O)n2CCCN2CCOCC2)n[nH]1	3.1	-3	0	-24	-3	70*	82*	125*
Cn1ncc2c(O/N=C(\N)c3ccc(C(C)(C)C)cc3)ncnc21	1.7	7	9	-33	49*	99*	100*	52*
NC(=O)CC(NC(=O)Cc1ccc(Cl)cc1)c1ccc(NC2CC3CCC2C3)c([N+](=O)[O-])c1 (stereo unspecified)	.	0	2	.	-9	-11	.	.
COc1cc2cc(CN(CCc3cccc(C)c3)C(=S)NCCCN3CCOCC3)c(=O)[nH]c2cc1OC	-0.66	0	-5	4	5	23	.	.
COc1ccc(CNC(=O)CNC(=O)c2ccc(C(C)(C)C)cc2)cc1OC	.	1	-3	.	11	-16	.	.
CCOc1ccc(CC(=O)Nc2c3c(nn2C(C)(C)C)CS(=O)(=O)C3)cc1	.	0	-6	.	-6	-13	.	.
Cc1cccc(OCCCC(=O)Nc2nc3ccccc3[nH]2)c1	0.33	-1	-1	-5	-10	76*	74*	65*
COc1ccc(CC(=O)Nc2ccc(-c3noc(COc4ccccc4C)n3)cc2)cc1	0.85	-3	-5	-16	2	19	.	.
CC(=O)N/C(=N/c1nc(C)cc(C)n1)Nc1ccc(NC(C)=O)cc1	-0.21	1	2	-1	-2	25	.	.
COc1ccc2[nH]c3nc(SCc4nnc(-c5ccccc5)o4)nnc3c2c1	-1.2	4	7	-29	1	10	.	.
O=C1N(c2ccccc2)C[C@@H]2C[C@@H](c3cc4ccccc4o3)N3CCC[C@@]123	-0.5	-5	-3	-5	0	98*	98*	35
Cc1cc(C)cc(NC(=S)NCc2ccc3[nH]c4c(c3c2)CCCC4)c1	-0.72	-2	-2	.	6	83*	21	.
CC(=O)N1CCc2cc(C(=O)CN3CCC(C)CC3)ccc21	-0.94	0	-2	-21	5	-12	.	.
O=C(/C=C/c1ccc(OC(F)F)cc1)Nc1cccc(S(=O)(=O)N2CCOCC2)c1	.	4	-1	.	8	36	.	.
O=C1NCC(Nc2ccccc2Cl)C(=O)N1 (stereo unspecified)	.	.	.	.	5	.	.	.
O=[N+]([O-])c1nn(-c2ccc3c(c2)OCCO3)n(O)c1=Nc1ccc(Cl)cc1	0.39	-5	-8	-19	-9	86*	92*	51*
O=C(CCC1CCCCC1)NCCS(=O)(=O)N1CCN(c2ccccc2)CC1	.	1	-3	.	2	27	.	.
SMILES	Dynein transport	CHOP UPR activ	UPR XBP1 act	MDM2 E3 inh	Beta2AR agonist	Mdm2 MdmX PPI	Mdm2-MdmX conf	FLuc counter
COc1ccccc1NC(=S)N1CCC(C(=O)c2ccc(F)cc2)CC1	-0.77	1	-1	-3	0	-7	.	.
O=c1c2ccccc2nc(/C=C/c2cc(Br)ccc2O)n1CCO	.	1	-1	.	8	65*	57*	32
CCc1nc(N2CCN(C(=O)CCl)CC2)c2c3c(sc2n1)CC(C)CC3 (stereo unspecified)	.	13	-3	.	3	100*	11	.
CCOc1ncccc1C(=O)NC(C)CCc1ccccc1 (stereo unspecified)	.	.	.	.	-2	.	.	.
Cc1ccc(S(=O)(=O)N(C)C[C@@H]2Oc3ccc(NC(=O)CCC(F)(F)F)cc3CC(=O)N([C@@H](C)CO)C[C@@H]2C)cc1	.	-1	7	.	12	59*	57*	63*
COc1ccc(-c2c(C)nc3c(-c4ccc(F)cc4)cnn3c2N)cc1	.	3	-3	.	-2	32	.	.
CCCCNCCS(=O)(=O)NCc1ccc(OC)cc1	.	.	.	.	-9	.	.	.
CC(=O)N1CCN(C(=O)c2cc(S(=O)(=O)N3CCN(c4ccccc4)CC3)ccc2Cl)CC1	.	2	-4	.	0	-10	.	.
COc1ccccc1S(=O)(=O)N1CCNC(=O)C1	.	0	-4	.	-2	16	.	.
COc1cccc(/C=N/Nc2nc3ccccc3[nH]2)c1OC	-0.54	6	0	-7	-3	-34	.	.
